From ChEMBL document CHEMBL1153988 (J Med Chem, 2009)
The source made the active and inactive calls. The calls are words filed in the database; no cut-off is given here.

Assays:
Rattus norvegicus [1] = assay: Anticonvulsant activity in albino Sprague-Dawley rat assessed as protection against maximal electroshock-induced seizures at 75 mg/kg, po after 15 mins; type: functional
Procedure, shortened: (§1)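 Adult male Sprague-Dawley albino rats (100-150 g) dosed orally with compound suspended in 0.5% methylcellulose (0.04 mL per 10 g). Maximal electroshock challenge at the stated time. Protection is scored in 25% steps as the fraction of animals protected, with neurotoxicity recorded in parallel.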

Rattus norvegicus [2] = assay: Anticonvulsant activity in albino Sprague-Dawley rat assessed as protection against maximal electroshock-induced seizures at 75 mg/kg, po after 30 mins; type: functional; procedure, shortened: as §1
Rattus norvegicus [3] = assay: Anticonvulsant activity in albino Sprague-Dawley rat assessed as protection against maximal electroshock-induced seizures at 75 mg/kg, po after 1 hr; type: functional, organism-based; design: dose 75 mg/kg; procedure, shortened: as §1
Rattus norvegicus [4] = assay: Anticonvulsant activity in albino Sprague-Dawley rat assessed as protection against maximal electroshock-induced seizures at 75 mg/kg, po after 2 hrs; type: functional, organism-based; design: dose 75 mg/kg; procedure, shortened: as §1
Rattus norvegicus [5] = assay: Anticonvulsant activity in albino Sprague-Dawley rat assessed as protection against maximal electroshock-induced seizures at 75 mg/kg, po after 4 hrs; type: functional; procedure, shortened: as §1
Rattus norvegicus [6] = assay: Neurotoxicity in albino Sprague-Dawley rat assessed as animal exhibiting toxicity at 75 mg/kg, po; type: organism-based; design: dose 75 mg/kg, route oral; settings: in vivo
Procedure, shortened: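 Neurotoxicity was scored in male Sprague-Dawley albino rats (100-150 g) dosed orally with a suspension in 0.5% methylcellulose. The read-out was the fraction of animals showing neurotoxicity (minimal motor impairment).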

Rattus norvegicus [7] = assay: Anticonvulsant activity in albino Sprague-Dawley rat assessed as protection against scMet-induced seizures at 75 mg/kg, po after 15 mins; type: functional, organism-based; design: dose 75 mg/kg
Procedure, shortened: (§2)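 Male Sprague-Dawley albino rats (100-150 g) were given the compound orally as a suspension in 0.5% methylcellulose. Seizures were induced by subcutaneous pentylenetetrazol, dissolved in 0.9% saline as a 2.82% solution. The read-out was animals protected over animals tested.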

Rattus norvegicus [8] = assay: Anticonvulsant activity in albino Sprague-Dawley rat assessed as protection against scMet-induced seizures at 75 mg/kg, po after 30 mins; type: functional, organism-based; design: dose 75 mg/kg; procedure, shortened: as §2
Rattus norvegicus [9] = assay: Anticonvulsant activity in albino Sprague-Dawley rat assessed as protection against scMet-induced seizures at 75 mg/kg, po after 1 hr; type: functional, organism-based; design: dose 75 mg/kg; procedure, shortened: as §2
Rattus norvegicus [10] = assay: Anticonvulsant activity in albino Sprague-Dawley rat assessed as protection against scMet-induced seizures at 75 mg/kg, po after 2 hrs; type: functional; procedure, shortened: as §2
Rattus norvegicus [11] = assay: Anticonvulsant activity in albino Sprague-Dawley rat assessed as protection against scMet-induced seizures at 75 mg/kg, po after 4 hrs; type: functional, organism-based; design: dose 75 mg/kg; procedure, shortened: as §2
Mus musculus [12] = assay: Anticonvulsant activity in CF1 albino mouse assessed as protection against maximal electroshock-induced seizures at 30 mg/kg, ip after 4 hrs; type: functional, organism-based; design: dose 30 mg/kg
Procedure, shortened: (§3)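 Adult male CF no. 1 albino mice (18-25 g). Test compound suspended in 0.5% methylcellulose and given intraperitoneally at 0.01 mL/g body weight. Maximal electroshock challenge at the stated time. Read-out is the number of animals protected over the number tested; neurotoxicity is scored in parallel.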

Mus musculus [13] = assay: Anticonvulsant activity in CF1 albino mouse assessed as protection against maximal electroshock-induced seizures at 100 mg/kg, ip after 4 hrs; type: functional, organism-based; design: dose 100 mg/kg; procedure, shortened: as §3
Mus musculus [14] = assay: Anticonvulsant activity in CF1 albino mouse assessed as protection against maximal electroshock-induced seizures at 300 mg/kg, ip after 4 hrs; type: functional, organism-based; design: dose 300 mg/kg; procedure, shortened: as §3
Mus musculus [15] = assay: Anticonvulsant activity in CF1 albino mouse assessed as protection against scMet-induced seizures at 30 mg/kg, ip after 0.5 hrs; type: functional, organism-based; design: dose 30 mg/kg
Procedure, shortened: (§4)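 Adult male CF no. 1 albino mice (18-25 g) dosed intraperitoneally with compound suspended in 0.5% methylcellulose (0.01 mL/g). Convulsant challenge given subcutaneously as a 0.85% pentylenetetrazol solution in 0.9% saline. Read-out is animals protected over animals tested, with neurotoxicity scored in parallel.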

Mus musculus [16] = assay: Anticonvulsant activity in CF1 albino mouse assessed as protection against scMet-induced seizures at 100 mg/kg, ip after 0.5 hrs; type: functional, organism-based; design: dose 100 mg/kg; procedure, shortened: as §4
Mus musculus [17] = assay: Anticonvulsant activity in CF1 albino mouse assessed as protection against scMet-induced seizures at 300 mg/kg, ip after 0.5 hrs; type: functional, organism-based; design: dose 300 mg/kg; procedure, shortened: as §4
Mus musculus [18] = assay: Anticonvulsant activity in CF1 albino mouse assessed as protection against scMet-induced seizures at 30 mg/kg, ip after 4 hrs; type: functional, organism-based; design: dose 30 mg/kg; procedure, shortened: as §4
Mus musculus [19] = assay: Anticonvulsant activity in CF1 albino mouse assessed as protection against scMet-induced seizures at 100 mg/kg, ip after 4 hrs; type: functional, organism-based; design: dose 100 mg/kg; procedure, shortened: as §4
Mus musculus [20] = assay: Anticonvulsant activity in CF1 albino mouse assessed as protection against scMet-induced seizures at 300 mg/kg, ip after 4 hrs; type: functional, organism-based; design: dose 300 mg/kg; procedure, shortened: as §4
Mus musculus [21] = assay: Neurotoxicity in CF1 albino mouse at 30 mg/kg, ip after 0.5 hrs; type: toxicity, organism-based; design: dose 30 mg/kg, route intraperitoneal; settings: in vivo
Procedure, shortened: (§5)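 Male CF no. 1 albino mice (18-25 g) received a single ip dose as a suspension in 0.5% methylcellulose. The read-out was the number of animals showing neurotoxicity (minimal motor impairment) over the number tested.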

Mus musculus [22] = assay: Neurotoxicity in CF1 albino mouse at 30 mg/kg, ip after 4 hrs; type: toxicity, organism-based; design: dose 30 mg/kg, route intraperitoneal; settings: in vivo; procedure, shortened: as §5
Mus musculus [23] = assay: Neurotoxicity in CF1 albino mouse at 300 mg/kg, ip after 4 hrs; type: toxicity, organism-based; design: dose 300 mg/kg, route intraperitoneal; settings: in vivo; procedure, shortened: as §5
Mus musculus [24] = assay: Anticonvulsant activity in CF1 albino mouse assessed as protection against maximal electroshock-induced seizures at 30 mg/kg, ip after 0.5 hrs; type: functional, organism-based; design: dose 30 mg/kg; procedure, shortened: as §3
Mus musculus [25] = assay: Anticonvulsant activity in CF1 albino mouse assessed as protection against maximal electroshock-induced seizures at 100 mg/kg, ip after 0.5 hrs; type: functional, organism-based; design: dose 100 mg/kg; procedure, shortened: as §3
Mus musculus [26] = assay: Anticonvulsant activity in CF1 albino mouse assessed as protection against maximal electroshock-induced seizures at 300 mg/kg, ip after 0.5 hrs; type: functional, organism-based; design: dose 300 mg/kg; procedure, shortened: as §3
Rattus norvegicus [27] = assay: Anticonvulsant activity in albino Sprague-Dawley rat assessed as protection against maximal electroshock-induced seizures at 30 mg/kg, po after 15 mins; type: functional, organism-based; design: dose 30 mg/kg; procedure, shortened: as §1
Rattus norvegicus [28] = assay: Anticonvulsant activity in albino Sprague-Dawley rat assessed as protection against maximal electroshock-induced seizures at 30 mg/kg, po after 30 mins; type: functional, organism-based; design: dose 30 mg/kg; procedure, shortened: as §1
Rattus norvegicus [29] = assay: Anticonvulsant activity in albino Sprague-Dawley rat assessed as protection against maximal electroshock-induced seizures at 30 mg/kg, po after 1 hr; type: functional, organism-based; design: dose 30 mg/kg; procedure, shortened: as §1
Rattus norvegicus [30] = assay: Anticonvulsant activity in albino Sprague-Dawley rat assessed as protection against maximal electroshock-induced seizures at 30 mg/kg, po after 2 hrs; type: functional, organism-based; design: dose 30 mg/kg; procedure, shortened: as §1
Rattus norvegicus [31] = assay: Anticonvulsant activity in albino Sprague-Dawley rat assessed as protection against maximal electroshock-induced seizures at 30 mg/kg, po after 4 hrs; type: functional, organism-based; design: dose 30 mg/kg; procedure, shortened: as §1
Rattus norvegicus [32] = assay: Anticonvulsant activity in albino Sprague-Dawley rat assessed as protection against scMet-induced seizures at 30 mg/kg, po after 15 mins; type: functional; procedure, shortened: as §2
Rattus norvegicus [33] = assay: Anticonvulsant activity in albino Sprague-Dawley rat assessed as protection against scMet-induced seizures at 30 mg/kg, po after 30 mins; type: functional; procedure, shortened: as §2
Rattus norvegicus [34] = assay: Anticonvulsant activity in albino Sprague-Dawley rat assessed as protection against scMet-induced seizures at 30 mg/kg, po after 1 hr; type: functional
Procedure, shortened: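 Oral dosing of male Sprague-Dawley rats (100-150 g) with compound in 0.5% methylcellulose. Convulsant challenge given subcutaneously as a 2.82% pentylenetetrazol solution in 0.9% saline. Groups of about 8 rats per dose. For quantitation, doses spanning 0% to 100% protection were fitted by probit analysis to give ED50 with 95% confidence interval.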

Rattus norvegicus [35] = assay: Anticonvulsant activity in albino Sprague-Dawley rat assessed as protection against scMet-induced seizures at 30 mg/kg, po after 2 hrs; type: functional; procedure, shortened: as §2
Mus musculus [36] = assay: Neurotoxicity in CF1 albino mouse at 100 mg/kg, ip after 0.5 hrs; type: toxicity, organism-based; design: dose 100 mg/kg, route intraperitoneal; settings: in vivo; procedure, shortened: as §5
Mus musculus [37] = assay: Neurotoxicity in CF1 albino mouse at 300 mg/kg, ip after 0.5 hrs; type: toxicity, organism-based; design: dose 300 mg/kg, route intraperitoneal; settings: in vivo; procedure, shortened: as §5
Mus musculus [38] = assay: Neurotoxicity in CF1 albino mouse at 100 mg/kg, ip after 4 hrs; type: toxicity, organism-based; design: dose 100 mg/kg, route intraperitoneal; settings: in vivo; procedure, shortened: as §5
Rattus norvegicus [39] = assay: Anticonvulsant activity in albino Sprague-Dawley rat assessed as protection against scMet-induced seizures at 30 mg/kg, po after 4 hrs; type: functional, organism-based; design: dose 30 mg/kg; procedure, shortened: as §2

Compound | Activity (Mus musculus [12]) | Activity (Mus musculus [13]) | Activity (Mus musculus [14]) | Activity (Mus musculus [15]) | Activity (Mus musculus [16]) | Activity (Mus musculus [17]) | Activity (Mus musculus [18]) | Activity (Mus musculus [20]) | Activity (Mus musculus [21]) | Activity (Mus musculus [22]) | Activity (Mus musculus [23]) | Activity (Mus musculus [24]) | Activity (Mus musculus [25]) | Activity (Mus musculus [26]) | further results
CC1(C)C(C)(C)C1(Cl)C(=O)O | Non-toxic | Non-toxic | Non-toxic | Non-toxic | Non-toxic | Non-toxic | Non-toxic | Non-toxic | Non-toxic | Non-toxic | Non-toxic | Non-toxic | Non-toxic | Non-toxic | Activity (Rattus norvegicus [1]): 25%; Activity (Rattus norvegicus [2]): 25%; Activity (Rattus norvegicus [3]): inactive; Activity (Rattus norvegicus [4]): inactive; Activity (Rattus norvegicus [5]): 25%; Activity (Rattus norvegicus [6]): Not Active; Activity (Rattus norvegicus [7]): inactive; Activity (Rattus norvegicus [8]): inactive; Activity (Rattus norvegicus [9]): inactive; Activity (Rattus norvegicus [10]): 25%; Activity (Rattus norvegicus [11]): inactive; Activity (Mus musculus [19]): Non-toxic
CC1(C)C(C)(C)C1(F)C(=O)NC(N)=O | Non-toxic | Non-toxic | Non-toxic | Non-toxic | Non-toxic | Non-toxic | Non-toxic | Non-toxic | Non-toxic | Non-toxic | Non-toxic | Non-toxic | Non-toxic | Non-toxic | Activity (Rattus norvegicus [27]): inactive; Activity (Rattus norvegicus [28]): inactive; Activity (Rattus norvegicus [29]): inactive; Activity (Rattus norvegicus [30]): inactive; Activity (Rattus norvegicus [31]): inactive; Activity (Rattus norvegicus [32]): 25%; Activity (Rattus norvegicus [33]): 25%; Activity (Rattus norvegicus [34]): 25%; Activity (Rattus norvegicus [35]): 50%; Activity (Mus musculus [36]): Non-toxic; Activity (Mus musculus [37]): Non-toxic; Activity (Mus musculus [38]): Non-toxic; Activity (Rattus norvegicus [39]): inactive
